According to ChEMBL document CHEMBL1145909, “Optically active mexiletine analogues as stereoselective blockers of voltage-gated Na(+) channels” (J Med Chem, 2003):

Tests used:
[1] = Half-maximal concentration producing a tonic block (blocking sodium channels at resting conditions during infrequent depolarizing pulses) in Rana esculenta muscle; type: functional, tissue-based, Muscle tissue
Procedure, shortened: (§1)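 Three-vaseline-gap voltage clamp on single fibers microdissected from the ventral branch of Rana esculenta semitendinosus. After 10 min equilibration, Na⁺ currents recorded at 10 °C from a holding potential of -100 mV. Compounds diluted daily from stocks in physiological/external solution, DMSO at most 0.2%. IC50 from a nonlinear least-squares fit of concentration-response curves; data as mean ± SEM.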

Pelophylax lessonae [2] = experiment: Ratio of the concentrations of tonic block to that of phasic block; type: functional
[3] = Half-maximal concentration producing a phasic block (cumulative sodium current reduction at 10 HZ stimulation frequency) in Rana esculenta muscle; type: functional, tissue-based, Muscle tissue; procedure, shortened: as §1
Pelophylax lessonae [4] = experiment: Relative potency producing phasic block, relative to mexileitine

SMILES | IC50 [1] [µM] | Ratio (Pelophylax lessonae [2]) | IC50 [3] [µM] | Relative potency (Pelophylax lessonae [4])
Cc1cccc(C)c1OC[C@@H](C)N [(R)-MEXILETINE] | 54 | 2 | 23 | 1
Cc1cccc(C)c1OC[C@H](C)N [(S)-MEXILETINE] | 114 | 4 | 27 | 1
Cc1cccc(C)c1OCC(C)N (stereo unspecified) [MEXILETINE] | 83 | 3 | 29 | 
